Assay results as given in ChEMBL document CHEMBL4732237, “Discovery of 4-alkoxy-2-aryl-6,7-dimethoxyquinolines as a new class of topoisomerase I inhibitors endowed with potent in vitro anticancer activity” (2021).

What follows are compounds tested on BT-549 (assay: Growth inhibition of human BT-549 cells at 10 uM incubated for 48 hrs by sulforhodamine B assay relative to control). Conditions: read-out: GI.
Format: functional
Summary of the method: (§1)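 NCI-60 single-dose screen. Cells were grown in RPMI 1640 with 5% FBS and 2 mM L-glutamine and plated 24 h before drug addition. Compound was added at one concentration in DMSO-derived medium and incubated for 48 h at 37 °C in 5% CO2. Read-out was SRB protein stain at 515 nm. Result is percent growth versus the no-drug control and the time-zero cell count; values below 0 indicate lethality.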

Row | SMILES | inhibition of growth at 10 µM [%]
1 | COc1cc2nc(-c3ccc(Cl)cc3)cc(OCCN3CCCC3)c2cc1OC | 3

These compounds were tested on SF-268 (assay: Growth inhibition of human SF-268 cells at 10 uM incubated for 48 hrs by sulforhodamine B assay relative to control). Conditions: read-out: GI.
Format: functional
Summary of the method: (§2)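 NCI one-dose screen. Cells grown in RPMI 1640 with 5% FBS and 2 mM L-glutamine, plated and incubated 24 h at 37 °C, 5% CO2. DMSO-dissolved drug added, then 48 h further incubation. Adherent cells fixed with cold TCA, suspension cells fixed after settling. Stained with 0.4% SRB, absorbance read at 515 nm. Reported as percent growth relative to no-drug control and time-zero cell number.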

Row | SMILES | inhibition of growth at 10 µM [%]
2 | COc1cc2nc(-c3ccc(Cl)cc3)cc(OCCN3CCCC3)c2cc1OC | 3

What follows are compounds tested on HOP-92 (assay: Growth inhibition of human HOP-92 cells at 10 uM incubated for 48 hrs by sulforhodamine B assay relative to control). Conditions: read-out: GI.
Format: functional
Summary of the method: as §1

Row | SMILES | inhibition of growth at 10 µM [%]
3 | COc1cc2nc(-c3ccc(Cl)cc3)cc(OCCN3CCCC3)c2cc1OC | 3

These compounds were tested on UACC-257 (assay: Growth inhibition of human UACC-257 cells at 10 uM incubated for 48 hrs by sulforhodamine B assay relative to control). Conditions: read-out: GI.
Format: functional
Summary of the method: (§3)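 NCI one-dose screen across a 59-line panel. Cells were grown in RPMI 1640 with 5% FBS and 2 mM L-glutamine, plated and pre-incubated 24 h, then exposed to drug for 48 h at 37 °C, 5% CO2. Adherent cells were fixed with cold TCA (10% final), stained with 0.4% SRB in 1% acetic acid and read at 515 nm. Result is percent growth relative to no-drug control and time-zero cell count.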

Row | SMILES | inhibition of growth at 10 µM [%]
4 | COc1cc2nc(-c3ccc(Cl)cc3)cc(OCCN3CCCC3)c2cc1OC | 3

What follows are compounds tested on SK-MEL-2 (assay: Growth inhibition of human SK-MEL-2 cells at 10 uM incubated for 48 hrs by sulforhodamine B assay relative to control). Conditions: read-out: GI.
Format: functional
Summary of the method: as §2

Row | SMILES | inhibition of growth at 10 µM [%]
5 | COc1cc2nc(-c3ccc(Cl)cc3)cc(OCCN3CCCC3)c2cc1OC | 3

The compounds below were run on LOX IMVI (assay: Growth inhibition of human LOX IMVI cells at 10 uM incubated for 48 hrs by sulforhodamine B assay relative to control). Conditions: read-out: GI.
Format: functional
Summary of the method: as §1

Row | SMILES | inhibition of growth at 10 µM [%]
6 | COc1cc2nc(-c3ccc(Cl)cc3)cc(OCCN3CCCC3)c2cc1OC | 3

The compounds below were run on T47D (assay: Growth inhibition of human T47D cells at 10 uM incubated for 48 hrs by sulforhodamine B assay relative to control). Conditions: read-out: GI.
Format: functional
Summary of the method: as §3

Row | SMILES | inhibition of growth at 10 µM [%]
7 | COc1cc2nc(-c3ccc(Cl)cc3)cc(OCCN3CCCC3)c2cc1OC | 3

These compounds were tested on NCI/ADR-RES (assay: Growth inhibition of human NCI/ADR-RES cells at 10 uM incubated for 48 hrs by sulforhodamine B assay relative to control). Conditions: read-out: GI.
Format: functional
Summary of the method: as §2

Row | SMILES | inhibition of growth at 10 µM [%]
8 | COc1cc2nc(-c3ccc(Cl)cc3)cc(OCCN3CCCC3)c2cc1OC | 3

The compounds below were run on MDA-MB-468 (assay: Growth inhibition of human MDA-MB-468 cells at 10 uM incubated for 48 hrs by sulforhodamine B assay relative to control). Conditions: read-out: GI.
Format: functional
Summary of the method: as §1

Row | SMILES | inhibition of growth at 10 µM [%]
9 | COc1cc2nc(-c3ccc(Cl)cc3)cc(OCCN3CCCC3)c2cc1OC | 3

These compounds were tested on NCI-H460 (assay: Growth inhibition of human NCI-H460 cells at 10 uM incubated for 48 hrs by sulforhodamine B assay relative to control). Conditions: read-out: GI.
Format: functional
Summary of the method: as §2

Row | SMILES | inhibition of growth at 10 µM [%]
10 | COc1cc2nc(-c3ccc(Cl)cc3)cc(OCCN3CCCC3)c2cc1OC | 3

These compounds were tested on UACC-62 (assay: Growth inhibition of human UACC-62 cells at 10 uM incubated for 48 hrs by sulforhodamine B assay relative to control). Conditions: read-out: GI.
Format: functional
Summary of the method: as §3

Row | SMILES | inhibition of growth at 10 µM [%]
11 | COc1cc2nc(-c3ccc(Cl)cc3)cc(OCCN3CCCC3)c2cc1OC | 3

Each compound was assayed on KM12 (assay: Growth inhibition of human KM12 cells at 10 uM incubated for 48 hrs by sulforhodamine B assay relative to control). Conditions: read-out: GI.
Format: functional
Summary of the method: as §1

Row | SMILES | inhibition of growth at 10 µM [%]
12 | COc1cc2nc(-c3ccc(Cl)cc3)cc(OCCN3CCCC3)c2cc1OC | 3

These compounds were tested on PC-3 (assay: Growth inhibition of human PC-3 cells at 10 uM incubated for 48 hrs by sulforhodamine B assay relative to control). Conditions: read-out: GI.
Format: functional
Summary of the method: as §2

Row | SMILES | inhibition of growth at 10 µM [%]
13 | COc1cc2nc(-c3ccc(Cl)cc3)cc(OCCN3CCCC3)c2cc1OC | 3

The compounds below were run on OVCAR-3 (assay: Growth inhibition of human OVCAR-3 cells at 10 uM incubated for 48 hrs by sulforhodamine B assay relative to control). Conditions: read-out: GI.
Format: functional
Summary of the method: as §2

Row | SMILES | inhibition of growth at 10 µM [%]
14 | COc1cc2nc(-c3ccc(Cl)cc3)cc(OCCN3CCCC3)c2cc1OC | 3

The compounds below were run on K562 (assay: Growth inhibition of human K562 cells at 10 uM incubated for 48 hrs by sulforhodamine B assay relative to control). Conditions: read-out: GI.
Format: functional
Summary of the method: as §1

Row | SMILES | inhibition of growth at 10 µM [%]
15 | COc1cc2nc(-c3ccc(Cl)cc3)cc(OCCN3CCCC3)c2cc1OC | 3

These compounds were tested on SN12C (assay: Growth inhibition of human SN12C cells at 10 uM incubated for 48 hrs by sulforhodamine B assay relative to control). Conditions: read-out: GI.
Format: functional
Summary of the method: as §2

Row | SMILES | inhibition of growth at 10 µM [%]
16 | COc1cc2nc(-c3ccc(Cl)cc3)cc(OCCN3CCCC3)c2cc1OC | 3

These compounds were tested on Hs-578T (assay: Growth inhibition of human HS-578T cells at 10 uM incubated for 48 hrs by sulforhodamine B assay relative to control). Conditions: read-out: GI.
Format: functional
Summary of the method: as §1

Row | SMILES | inhibition of growth at 10 µM [%]
17 | COc1cc2nc(-c3ccc(Cl)cc3)cc(OCCN3CCCC3)c2cc1OC | 3

Each compound was assayed on OVCAR-8 (assay: Growth inhibition of human OVCAR-8 cells at 10 uM incubated for 48 hrs by sulforhodamine B assay relative to control). Conditions: read-out: GI.
Format: functional
Summary of the method: as §2

Row | SMILES | inhibition of growth at 10 µM [%]
18 | COc1cc2nc(-c3ccc(Cl)cc3)cc(OCCN3CCCC3)c2cc1OC | 3
